Reference: the EternaBench riboswitch data

Columns and labels:
[1] = test system: MS2 coat protein; assay: apparent Kd, MS2 coat protein; higher = weaker binding; RNA-MaP array; theophylline 2 mM where present
Method in brief: (§1)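 Stalled E. coli RNA polymerase produced the designs on Illumina sequencing-chip clusters. SNAP-549-labelled MS2 coat protein was added from 0.7 or 1.5 nM, doubling to 3 µM, without and then with constant ligand, in 100 mM Tris-HCl pH 7.5, 80 mM KCl, 4 mM MgCl2, BSA, DTT, yeast tRNA and Tween-20. The apparent Kd is the median of filtered per-cluster fits of green signal normalised to red-channel RNA signal and control-cluster median Fmax.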

[2] = test system: MS2 coat protein; assay: apparent Kd, MS2 coat protein; higher = weaker binding; RNA-MaP array; tryptophan 2.4 mM where present; settings: designed as: ON switch for tryptophan
Method in brief: as §1

[3] = designed as: ON switch for theophylline, no ligand
[4] = ligand present: theophylline, designed as: ON switch for theophylline
[5] = designed as: OFF switch for theophylline, no ligand
[6] = ligand present: theophylline, designed as: OFF switch for theophylline

Sequence	apparent Kd [1, 3]	apparent Kd [1, 4]	apparent Kd [1, 5]	apparent Kd [1, 6]	further results
ACGACAUGAGGAUCACCCAUGUAAGGUGAUACCAGACGAAGUAAUGUCCCUUGGCAGCACAAGCAUAGUUGCGAUUAUUGUACGA	438 nM	158 nM	–	–	–
CCGCCCACGAAUGAUACCAGCUAAAAUCAUGUACCAGACACAUGAGGAUCACCCAUGUAAAGCCCUUGGCAGCGUACGCCACCCG	–	–	23.5 nM	26.4 nM	–
UAUAACAUGAGGAUCACCCAUGUAAGUGAUACCAGAUAAAUAAUAGUCCCUUGGCAGCAUAUUGGGAAAGUGUAUAAUAUAUAUU	52.2 nM	57 nM	–	–	–
ACAUGAAGAACAGCGGUGGGCGCGCUCGAUACCAGUACUUUGAUUUACCCUUGGCAGCGACAUGAGGAUCACCCAUGUGAGAUGA	–	–	18 nM	27.6 nM	–
AUAACAUGAGGAUCACCCAUGUAGAGUGAUACCAGACUAUGUAAUGUCCCUUGGCAGCACAAGUAAAGUUAUAAAUAAUGAUAGA	157 nM	27.2 nM	–	–	–
AAAUAAAUCACAUGAGGAUCACCCAUGGAUACCAGGCCUGGAAACAGCCCUUGGCAGCCACAUGAGGAUCACCCAUGUGCUAAAU	–	–	190 nM	198 nM	–
UUUGAUAGGACAGAUACCAGCGUGUUGUUGAACAUGAGGAUCACCCAUGUAGUGAUCAGGCGCCCUUGGCAGCUGGUUUGUUAGG	416 nM	347 nM	–	–	–
AGCACACAUCCUGAUACCAGAGACAUGAGGAUCACCCAUGUCCGAUCGUCCUGCCUCAGACUCCCUUGGCAGCAGGAUGUGUGCU	–	–	13.1 nM	32.4 nM	–
CGAAUACUGAGUGAUACCAGUGAAAGAUAACUGUAUACACAUGAGGAUCACCCAUGUACACACCCUUGGCAGCACACUAGAUCGA	33.3 nM	17.4 nM	–	–	–
AAUUGGGUUGGUGAGGUGGUUGGAGGCGAUACCAGCGUGGAAACACGCCCUUGGCAGCGCCAGGACAUGAGGAUCACCCAUGUUC	–	–	22.7 nM	35.2 nM	–
GUAAAUGUGACGGAUACCAGCGUGUUGUAGAACAUGAGGAUCACCCAUGUAGUGAUCAUGCGCCCUUGGCAGCUGGUAUGUUUGU	474 nM	841 nM	–	–	–
AAUAUAAGUGUAAUUUUAUGUAUCUCUGAUACCAGACCCUCAUGUGUCCCUUGGCAGCAGUAACAUGAGGAUCACCCAUGUAAAA	65.4 nM	310 nM	–	–	–
AGACAUGAGGAUCACCCAUGUAGCACGGAUACCAGAUCCAGAUGUAUCCCUUGGCAGCUGUGGUACAGCGUUGCAACGCUCCUAG	–	–	20.7 nM	28.1 nM	–
ACAUGAGGAUCACCCAUGUUCCUCAUUGAUACCAGUGAAAGAAGACGCCCUUGGCAGCGAGAAGAAGAAGAAGAAGUUUUUUUUU	–	–	606 nM	1340 nM	–
AGACAUGAGGAUCACCCAUGUAGUACGGAUACCAGAUCCAGAUGUAUCCCUUGGCAGCUGUGGUACAGCGUUACAUCGCUCCUAG	–	–	15.1 nM	19.4 nM	–
AUGUCAUUGGUGUAGCUGUGAAGUGGCGAUACCAGCGUGGAAACACGCCCUUGGCAGCGCCAAAACAUGAGGAUCACCCAUGUUA	–	–	22.3 nM	156 nM	–
ACAUGAAGAACAGCGGUGGGCGCGCUCGAUACCAGUACUUUAAAAUACCCUUGGCAGCGACAUGAGGAUCACCCAUGUGAGAUGA	–	–	15.3 nM	28.6 nM	–
CGGUUUGUGAUGGAUACCAGCAGAGAAAAUGUUUAUCCUGACAUGAGGAUCACCCAUGUGUGCCCUUGGCAGCUGUUGUGGGCUG	–	–	56.2 nM	75.3 nM	–
GAUGAAGUAACUGAUACCAGUGUACUGACAUGAGGAUCACCCAUGUUGGGUUUUGUUGUACACCCUUGGCAGCAGAAUCUUUAUC	–	–	52.3 nM	84.9 nM	–
GCGAUACGUACUGAUACCAGAGACAUGAGGAUCACCCAUGUCCCAUGAUCAUACCUCAGACUCCCUUGGCAGCAGGAUAAGUGAG	–	–	11.2 nM	18.3 nM	–
AUUAAUAGUUGUGAUACCAGACGAACAUGAGGAUCACCCAUGUAACUUAAGAGUGUUGAUGUCCCUUGGCAGCACUGUUUAGUUA	108 nM	87.8 nM	–	–	–
AGACAUGAGGAUCACCCAUGUAGUAUGGAUACCAGAUCCAGAUUUAUCCCUUGGCAGCUGUGGUACAGCGUUGGAUCGCUCCUAG	–	–	26.5 nM	–	–
CAUACUUUAGUAUGUUAUGUGGACAGUGAUACCAGAUACGAAAGUAUCCCUUGGCAGCACAACAUGAGGAUCACCCAUGUAAUUU	26.1 nM	15.6 nM	–	–	–
AGCAGUACAACAGAUACCAGACUUUUCAUGCCUUUAAUUACAUGAGGAUCACCCAUGUUUGUCCCUUGGCAGCUGUUGUACUGCA	–	–	41.9 nM	111 nM	–
CGAGUUCGCUGAUGGGCUACGUCAGGUGAUACCAGCCACUCCCGCGGCCCUUGGCAGCACAUGAGGAUCACCCAUGUAGAGCUUG	–	–	13.6 nM	238 nM	–
CGAUUUAAGACGGCCGCCACUAUUAAGUAACAAAAUAAACAUGAGGAUCACCCAUGUACAUGGGAUAGGACCGGGUCCAAUAUCG	–	–	–	–	apparent Kd ([2]; no ligand): 57.2 nM; apparent Kd ([2]; ligand present: tryptophan): 28.4 nM
